{"source": "paper PMC11421684", "about": "(Food and chemical toxicology : an international journal …, 2014)", "key": {"[1]": {"experiment": "Amniotic fluid triazine analysis by LC-MS/MS", "type": "in vivo, rat", "details": "pregnant female rats, pooled by dam; label = dose group; LOD 0.4 μg/mL", "outline": "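Amniotic fluid came from GD20 dams gavaged for 10 days with vehicle or 1000 mg/kg BW/day test compound. Melamine and cyanuric acid were measured by a previously published LC-MS/MS method, validated with pre-spiked amniotic fluid. Serum-to-amniotic fluid Pearson correlations were run only on rats with both samples (p ≤ 0.05).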"}, "[2]": {"experiment": "Formalin, ethanol and freezing effects on renal crystals", "set-up": "species or system rat", "outline": "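Fresh kidney wet-mounts with crystal rank 4–5 were flooded with 10% neutral buffered formalin and photographed repeatedly. Times were 0, 1, 2, 3 and 24 h for melamine-exposed kidney and 0, 10, 20, 30 min and 1 h for cyanuric acid-exposed kidney. Sections in 100% ethanol were checked daily for up to 6 days. Frozen tissue, either freeze–thawed or held at −70 °C, was cut into 6 μm cryosections, unstained or unfixed H&E.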"}, "[3]": {"test_system": "pregnant rats", "experiment": "Reproductive indices at necropsy", "type": "in vivo, rat", "outline": "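Time-pregnant rats were gavaged daily for 10 days from GD10 with 1% CMC-Na or 1000 mg/kg BW/day test compound. At necropsy the gravid uterus was removed whole and weighed, and corpora lutea, implants, and early and late deaths were recorded. Groups were compared against both control and the other triazine group.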"}, "[4]": {"experiment": "Serum triazine analysis by LC-MS/MS", "type": "in vivo", "details": "pregnant female rats, individual rat; label = dose group; LOD 0.4 μg/mL", "outline": "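Serum was collected from each rat after 10 daily gavages of 1000 mg/kg BW/day test compound or vehicle. Melamine and cyanuric acid were quantified by a previously published LC-MS/MS method, validated with pre-spiked serum samples at several fortification levels. Natural-log serum concentrations were compared between pregnant and non-pregnant rats by two-sided t-test (p ≤ 0.05).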"}, "[5]": {"test_system": "fetuses", "experiment": "Fetal data", "type": "in vivo, rat", "details": "dams, 1000 mg/kg BW/day, GD20", "outline": "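Dams were dosed by gavage (1000 mg/kg BW/day or 1% CMC-Na vehicle) for 10 days from GD10. At GD20 necropsy, the gravid uterus was removed whole and weighed. Each viable fetus was recorded for uterine position, sex, weight, crown-rump length and external abnormalities. Runts were defined as below 70% of the control litter average weight by gender.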"}, "[6]": {"test_system": "kidney", "experiment": "Kidney wet-mount analysis for renal crystals", "type": "in vivo, rat", "details": "pregnant and non-pregnant combined, wet-mount", "outline": "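After 10 days of gavage at 1000 mg/kg BW/day, a thin fresh renal slice spanning cortex and medulla was weighed. It was compressed between two slides with a coverslip and examined fresh by light microscopy. Crystals were ranked on a subjective 0–5 scale; some views used polarised light.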"}, "[7]": {"details": "oral, female rats; ref Jacob et al., 2012; cited from earlier work"}, "[8]": {"experiment": "Weight gains, feed and water consumption of gavaged rats", "type": "in vivo, rat", "details": "for Total feed consumption (g ± SEM) / Total water consumption (g ± SEM): 1000 mg/kg BW/day", "outline": "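Rats were housed singly at 18–26 °C, 40–70% RH and 12 h light/dark, with feed and water ad libitum. They were gavaged for 10 days from GD10 with vehicle (1% CMC-Na) or 1000 mg/kg BW/day test compound. Fluid intake was measured every 3 days and feed every 7 days. For dams, adjusted gain = GD20 body weight minus gravid uterus weight and GD10 weight.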"}, "[9]": {"experiment": "Body weight and organ weights standardized to body weight", "type": "in vivo, rat", "details": "for GD20 Body weight (g ± SEM) / Heart weight standardized to body weight (% ± SEM) / Left kidney weight standardized to body weight (% ± SEM) / Liver weight standardized to body weight (% ± SEM) / Right kidney weight standardized to body weight (% ± SEM) / Spleen weight standardized to body weight (% ± SEM) / Paired kidney weight standardized to body weight (% ± SEM): 1000 mg/kg BW/day; for Paired kidney weight standardized to body weight (% ± SEM): group mean, 1000 mg/kg/day"}, "[10]": {"test_system": "rats", "experiment": "Clinical observations and survival", "type": "in vivo, rat", "details": "pregnant and non-pregnant rats; 1000 mg/kg BW/day", "outline": "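Female rats, time-pregnant or non-pregnant, were weight-stratified and randomised from GD10. They were gavaged each morning for 10 days with 1% CMC-Na vehicle or 1000 mg/kg BW/day test compound at 1 mL/100 g (n = 11/group; pregnant high-triazine group n = 13). Observations were made at least twice on day 1, then at least daily, covering skin, fur, eyes, mucosa, autonomic/CNS signs and behaviour. Animals removed early were counted as deaths.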"}, "[11]": {"test_system": "kidney and bladder", "experiment": "Histopathology of kidney and bladder", "type": "in vivo, rat"}, "[12]": {"experiment": "Serum chemistry, renal function", "type": "in vivo, rat", "details": "for Blood urea nitrogen (mean ± SEM) / Creatinine (mean ± SEM) / Uric acid (mean ± SEM): serum", "outline": "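Serum was taken from pregnant and non-pregnant rats after 10 days of gavage with vehicle or 1000 mg/kg BW/day test compound. Samples were brought to room temperature. BUN, creatinine and uric acid were measured on a benchtop veterinary chemistry analyser. Results were compared with control and the other treated group.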"}, "[13]": {"details": "dams, 1000 mg/kg BW/day, necropsy GD20"}, "[14]": {"details": "not pregnant rats, 1000 mg/kg BW/day"}, "[15]": {"details": "pregnant and non-pregnant pooled"}, "[16]": {"details": "pregnant rats, 1000 mg/kg BW/day"}}, "note": "Where “and” joins values, the source holds several entries; their conditions need not be identical. Identical values can stand only once."}
{"compound": "Oc1nc(O)nc(O)n1", "note": "[CYA, cyanuric acid]", "values": [{"measurement": "MEL concentration, Amniotic Fluid", "setting": "[1]", "result": "<LOD"}, {"measurement": "Stability of crystals to freeze–thaw cycles", "setting": "[2]; frozen kidney tissue, CYA stable if held at −70 °C", "result": "dissolved"}, {"measurement": "Time at which almost all crystals were gone in formalin", "setting": "[2]; kidney wet-mount sections", "result": 30, "unit": "min"}, {"measurement": "Effect on reproductive indices compared with controls", "setting": "[3]; 1000 mg/kg BW/day", "result": "did not appear to have an effect"}, {"measurement": "No. corpea lutea (mean ± SEM)", "setting": "[3]; dams, 1000 mg/kg BW/day gavage GD10-20, necropsy GD20", "result": "15.1 ± 0.5"}, {"measurement": "Early and late deaths (mean% of implants ± SEM)", "setting": "[3]; [13]", "result": "3.4 ± 1.6 % of implants"}, {"measurement": "Early deaths (mean% of implants ± SEM)", "setting": "[3]; [13]", "result": "1.3 ± 0.9 % of implants"}, {"measurement": "Implant efficiency (mean% ± SEM)", "setting": "[3]; [13]", "result": "90.7 ± 3.0", "unit": "%"}, {"measurement": "Late deaths (mean% of implants ± SEM)", "setting": "[3]; [13]", "result": "2.0 ± 1.6 % of implants"}, {"measurement": "No. fetuses alive (mean ± SEM)", "setting": "[3]; [13]", "result": "13.2 ± 0.6"}, {"measurement": "No. implants (mean ± SEM)", "setting": "[3]; [13]", "result": "13.6 ± 0.5"}, {"measurement": "Percent alive both genders (mean% ± SEM)", "setting": "[3]; [13]", "result": "96.7 ± 1.6", "unit": "%"}, {"measurement": "Percent live females (mean% ± SEM)", "setting": "[3]; [13]", "result": "40.7 ± 3.8", "unit": "%"}, {"measurement": "MEL concentration, Serum", "setting": "[4]", "result": "<LOD"}, {"measurement": "Average crown rump length (mean cm ± SEM)", "setting": "[5]", "result": "4.10 ± 0.02", "unit": "cm"}, {"measurement": "Average fetal body weight (g ± SEM)", "setting": "[5]", "result": "4.06 ± 0.05", "unit": "g"}, {"measurement": "Litter size (mean ± SEM)", "setting": "[5]", "result": "13.2 ± 0.6"}, {"measurement": "Treated rats that developed renal crystals (percent)", "setting": "[6]; MEL n = 24, CYA n = 22", "result": 18, "unit": "%"}, {"measurement": "Number of treated rats that developed renal crystals", "setting": "[6]; MEL of 24, CYA of 22", "result": 4}, {"measurement": "Area under the curve (AUC)", "setting": "[7]", "result": 1375, "unit": "ng·h/mL"}, {"measurement": "Half-life", "setting": "[7]", "result": 59.4, "unit": "min"}, {"measurement": "Total feed consumption (g ± SEM)", "setting": "[8]; not pregnant rats", "result": "158.6 ± 8.8", "unit": "g"}, {"measurement": "Total water consumption (g ± SEM)", "setting": "[8]; not pregnant rats", "result": "264 ± 21.2", "unit": "g"}, {"measurement": "Total bw gain (g ± SEM)", "setting": "[8]; not pregnant rats, 1000 mg/kg BW/day gavage 10 days, brackets indicate negative", "result": "16.0 ± 4.1", "unit": "g"}, {"measurement": "Total feed consumption (g ± SEM)", "setting": "[8]; pregnant rats", "result": "220.1 ± 5.4", "unit": "g"}, {"measurement": "Total water consumption (g ± SEM)", "setting": "[8]; pregnant rats", "result": "353.6 ± 17.5", "unit": "g"}, {"measurement": "Total bw gain (g ± SEM)", "setting": "[8]; pregnant rats, 1000 mg/kg BW/day gavage GD10-20", "result": "94.2 ± 3.3", "unit": "g"}, {"measurement": "GD20 Body weight (g ± SEM)", "setting": "[9]; not pregnant rats", "result": "234.3 ± 4.5", "unit": "g"}, {"measurement": "Heart weight standardized to body weight (% ± SEM)", "setting": "[9]; not pregnant rats", "result": "0.38 ± 0.01", "unit": "%"}, {"measurement": "Left kidney weight standardized to body weight (% ± SEM)", "setting": "[9]; not pregnant rats", "result": "0.43 ± 0.02", "unit": "%"}, {"measurement": "Liver weight standardized to body weight (% ± SEM)", "setting": "[9]; not pregnant rats", "result": "3.48 ± 0.07", "unit": "%"}, {"measurement": "Right kidney weight standardized to body weight (% ± SEM)", "setting": "[9]; not pregnant rats", "result": "0.45 ± 0.03", "unit": "%"}, {"measurement": "Spleen weight standardized to body weight (% ± SEM)", "setting": "[9]; not pregnant rats", "result": "0.23 ± 0.02", "unit": "%"}, {"measurement": "Paired kidney weight standardized to body weight (% ± SEM)", "setting": "[9]; not pregnant rats", "result": "0.88% and 0.88 ± 0.05%"}, {"measurement": "GD20 Body weight (g ± SEM)", "setting": "[9]; pregnant rats", "result": "351.3 ± 6.1", "unit": "g"}, {"measurement": "Heart weight standardized to body weight (% ± SEM)", "setting": "[9]; pregnant rats", "result": "0.30 ± 0.01", "unit": "%"}, {"measurement": "Left kidney weight standardized to body weight (% ± SEM)", "setting": "[9]; pregnant rats", "result": "0.28 ± 0.02", "unit": "%"}, {"measurement": "Liver weight standardized to body weight (% ± SEM)", "setting": "[9]; pregnant rats", "result": "3.58 ± 0.09", "unit": "%"}, {"measurement": "Right kidney weight standardized to body weight (% ± SEM)", "setting": "[9]; pregnant rats", "result": "0.30 ± 0.01", "unit": "%"}, {"measurement": "Spleen weight standardized to body weight (% ± SEM)", "setting": "[9]; pregnant rats", "result": "0.17 ± 0.01", "unit": "%"}, {"measurement": "Paired kidney weight standardized to body weight (% ± SEM)", "setting": "[9]; pregnant rats", "result": "0.58% and 0.58 ± 0.03%"}, {"measurement": "Standardized paired kidney weight of individual rats with renal crystals", "setting": "[9]; two non-pregnant rats with crystals, both the same value", "result": 1.22, "unit": "%"}, {"measurement": "Standardized paired kidney weight of individual rats with renal crystals", "setting": "[9]; two pregnant rats with crystals", "result": "0.74% and 0.77%"}, {"measurement": "Maternal health during 10 day dosing period", "setting": "[10]", "result": "no treatment related health effects"}, {"measurement": "Number of rats with epithelial necrosis in the bladder", "setting": "[11]; MEL: pregnant rats, minimal to marked, CYA: 1 pregnant, 2 non-pregnant, mild", "result": "Three"}, {"measurement": "Number of rats with tubular dilation and necrosis", "setting": "[11]; kidney, H&E, of 22 treated rats", "result": 5}, {"measurement": "Effect on uric acid serum levels versus control rats", "setting": "[12]; 1000 mg/kg BW/day", "result": "did not appear to have an effect"}, {"measurement": "Mean BUN of treated rats with renal crystals", "setting": "[12]; 4 rats (2 pregnant and 2 non-pregnant)", "result": 31, "unit": "mg/dL"}, {"measurement": "Blood urea nitrogen (mean ± SEM)", "setting": "[12]; [14]", "result": "17.82 ± 2.33", "unit": "mg/dL"}, {"measurement": "Creatinine (mean ± SEM)", "setting": "[12]; [14]", "result": "0.59 ± 0.07", "unit": "mg/dL"}, {"measurement": "Uric acid (mean ± SEM)", "setting": "[12]; [14]", "result": "5.26 ± 0.27^& mg/dL"}, {"measurement": "Mean BUN of the other treated rats (without crystals)", "setting": "[12]; [15]", "result": 15, "unit": "mg/dL"}, {"measurement": "Mean creatinine of treated rats with crystals", "setting": "[12]; [15]", "result": 1.1, "unit": "mg/dL"}, {"measurement": "Mean creatinine of treated rats without crystals", "setting": "[12]; [15]", "result": 0.5, "unit": "mg/dL"}, {"measurement": "Blood urea nitrogen (mean ± SEM)", "setting": "[12]; [16]", "result": "17.45 ± 2.26", "unit": "mg/dL"}, {"measurement": "Creatinine (mean ± SEM)", "setting": "[12]; [16]", "result": "0.59 ± 0.07", "unit": "mg/dL"}, {"measurement": "Uric acid (mean ± SEM)", "setting": "[12]; [16]", "result": "3.37 ± 0.28", "unit": "mg/dL"}]}
